What was measured:
[1] = Selectivity ratio of Ki for monocloned delta opioid receptor to Ki for monocloned mu opioid receptor
Procedure, shortened: (§1)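 CHO cell membranes expressing cloned receptor incubated with radioligand plus varying test drug concentrations, 30 °C, 1 h. IC50 from linear regression of Hill plots, converted to Ki by Cheng-Prusoff; selectivity as Ki ratios.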

[2] = Selectivity ratio of Ki for monocloned kappa opioid receptor to Ki for monocloned mu opioid receptor; procedure, shortened: as §1
[3] = molecular target: Delta-type opioid receptor (Homo sapiens, UniProt P41143); experiment: Displacement of [3H]NTI from monocloned delta opioid receptor expressed in CHO cells; type: cell-based; procedure, shortened: as §1
Mu-type opioid receptor [4] = molecular target: T1, Mu-type opioid receptor (Homo sapiens, UniProt P35372); experiment: Displacement of [3H]naloxone from monocloned mu opioid receptor expressed in CHO cells; type: cell-based; procedure, shortened: as §1
[5] = molecular target: Kappa-type opioid receptor (Homo sapiens, UniProt P41145); experiment: Displacement of [3H]norBNI from monocloned kappa opioid receptor expressed in CHO cells; type: cell-based; procedure, shortened: as §1
Mu-type opioid receptor [6] = molecular target: T1, Mu-type opioid receptor; experiment: Activity at monocloned mu opioid receptor expressed in CHO cells by [35S]GTPgammaS binding assay; type: functional, cell-based
Procedure, shortened: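 Membranes from CHO cells stably expressing cloned MOR, the same membranes as used for binding. [35S]GTPγS binding as the functional read-out. Potency also reported. n = 3.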

Mus musculus [7] = experiment: Inhibition of morphine-induced antinociception in sc dosed Swiss Webster mouse assessed as dose producing 50% antagonism of morphine response preincubated for 5 mins before the addition of morphine assessed after 20 mins by warm water tail immersion test; type: functional
Mu-type opioid receptor [8] = molecular target: T1, Mu-type opioid receptor; experiment: Activity at monocloned mu opioid receptor expressed in CHO cells by [35S]GTPgammaS binding assay relative to DAMGO; type: functional, cell-based
[9] = Binding affinity to mu opioid Y210A mutant receptor expressed in CHO cells; type: cell-based
[10] = Binding affinity to mu opioid W318A mutant receptor expressed in CHO cells; type: cell-based
Mu-type opioid receptor [11] = molecular target: T1, Mu-type opioid receptor; experiment: biochemical
Mus musculus [12] = experiment: Induction of antinociception in sc dosed Swiss Webster mouse after 20 mins by warm water tail immersion test; type: functional

T1 sequence (P35372 whole entry): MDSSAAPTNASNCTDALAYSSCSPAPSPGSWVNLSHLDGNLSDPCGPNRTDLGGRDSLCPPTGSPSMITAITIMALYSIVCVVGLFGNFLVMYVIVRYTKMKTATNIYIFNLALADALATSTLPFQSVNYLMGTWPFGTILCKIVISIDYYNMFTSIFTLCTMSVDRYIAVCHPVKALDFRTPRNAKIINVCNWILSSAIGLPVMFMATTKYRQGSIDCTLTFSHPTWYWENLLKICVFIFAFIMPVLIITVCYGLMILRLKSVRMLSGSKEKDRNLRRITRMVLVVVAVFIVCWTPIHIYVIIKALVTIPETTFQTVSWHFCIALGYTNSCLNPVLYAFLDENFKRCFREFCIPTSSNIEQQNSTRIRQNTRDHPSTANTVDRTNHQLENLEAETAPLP
Sequence of Kappa-type opioid receptor (P41145 whole entry): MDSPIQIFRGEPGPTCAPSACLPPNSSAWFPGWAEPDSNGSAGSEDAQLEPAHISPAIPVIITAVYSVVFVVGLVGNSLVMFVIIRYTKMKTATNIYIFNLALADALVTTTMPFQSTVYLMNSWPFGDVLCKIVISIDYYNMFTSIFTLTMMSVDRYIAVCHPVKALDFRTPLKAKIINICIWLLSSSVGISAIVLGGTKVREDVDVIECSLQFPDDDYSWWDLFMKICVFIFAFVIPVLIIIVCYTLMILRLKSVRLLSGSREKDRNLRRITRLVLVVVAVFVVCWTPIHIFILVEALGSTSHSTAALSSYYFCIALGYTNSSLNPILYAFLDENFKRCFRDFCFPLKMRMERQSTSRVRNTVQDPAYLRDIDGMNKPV
Sequence of Delta-type opioid receptor (P41143 whole entry): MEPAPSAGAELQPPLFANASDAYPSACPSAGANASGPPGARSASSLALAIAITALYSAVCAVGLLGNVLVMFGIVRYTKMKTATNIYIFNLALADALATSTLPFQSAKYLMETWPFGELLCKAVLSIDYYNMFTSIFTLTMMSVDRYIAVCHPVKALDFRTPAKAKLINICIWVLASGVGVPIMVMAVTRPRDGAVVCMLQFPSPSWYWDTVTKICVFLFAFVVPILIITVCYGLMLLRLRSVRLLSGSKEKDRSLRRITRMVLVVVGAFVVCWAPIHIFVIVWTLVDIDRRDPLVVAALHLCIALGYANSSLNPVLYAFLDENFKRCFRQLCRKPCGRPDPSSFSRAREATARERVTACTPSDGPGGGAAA

Structure (SMILES)	Ratio Ki [1]	Ratio Ki [2]	Ki [3]	Ki (Mu-type opioid receptor [4])	Ki [5]	Emax (Mu-type opioid receptor [6])	EC50 (Mu-type opioid receptor [6]; read-out: EC50)	Activity (Mus musculus [7])	Activity (Mu-type opioid receptor [8])	IC50 [9]	IC50 [10]	IC50 (Mu-type opioid receptor [11])	EC50 (Mu-type opioid receptor [6]; cho)	ED50 (Mus musculus [12])
COc1cccc2c1[C@]13CCN(CC4CC4)[C@H](C2)[C@]1(OC)CCC(=O)C3	40	45												
O=C(N[C@H]1CC[C@@]2(O)[C@H]3Cc4ccc(O)c5c4[C@@]2(CCN3CC2CC2)[C@H]1O5)c1ccc2ccccc2c1	62	73	518 nM	8.36 nM	609 nM									
O=C(N[C@H]1CC[C@@]2(O)[C@H]3Cc4ccc(O)c5c4[C@@]2(CCN3CC2CC2)[C@H]1O5)c1cccnc1	265	501	40.8 nM	0.15 nM	77.2 nM	164%	1.01 nM	36.77 mg/kg	44.8%					
O=C(N[C@H]1CC[C@@]2(O)[C@H]3Cc4ccc(O)c5c4[C@@]2(CCN3CC2CC2)[C@H]1O5)c1ccncc1					19.6 nM	137%			37.3%					
O=C(N[C@H]1CC[C@@]2(O)[C@H]3Cc4ccc(O)c5c4[C@@]2(CCN3CC2CC2)[C@H]1O5)c1ccccn1	24	84	64.5 nM	2.65 nM	223 nM	134%	23.9 nM	0.89 mg/kg	37.8%					
O=C(N[C@H]1CC[C@@]2(O)[C@H]3Cc4ccc(O)c5c4[C@@]2(CCN3CC2CC2)[C@H]1O5)c1cc2ccccc2cn1	241	48	132 nM	0.55 nM	26.5 nM	58%	4.36 nM		15.8%	3.31 nM	> 1000 nM	5.42 nM		
O=C(N[C@@H]1CC[C@@]2(O)[C@H]3Cc4ccc(O)c5c4[C@@]2(CCN3CC2CC2)[C@H]1O5)c1ccccn1	37	47	215 nM	5.85 nM	278 nM	151%	26.3 nM	0.33 mg/kg	41.1%					
O=C(N[C@@H]1CC[C@@]2(O)[C@H]3Cc4ccc(O)c5c4[C@@]2(CCN3CC2CC2)[C@H]1O5)c1cnc2ccccc2c1	157	8	11.6 nM	0.07 nM	0.57 nM	196%		42.55 mg/kg	53.4%				0.29	
O=C(N[C@H]1CC[C@@]2(O)[C@H]3Cc4ccc(O)c5c4[C@@]2(CCN3CC2CC2)[C@H]1O5)c1ccc2ccccc2n1	693	46	148 nM	0.21 nM	9.84 nM	240%	0.09 nM		65.4%					4.57 mg/kg
O=C(N[C@@H]1CC[C@@]2(O)[C@H]3Cc4ccc(O)c5c4[C@@]2(CCN3CC2CC2)[C@H]1O5)c1cc2ccccc2cn1	156	16	15.4 nM	0.1 nM	1.58 nM	121%	0.27 nM		33%					1.19 mg/kg
O=C(N[C@@H]1CC[C@@]2(O)[C@H]3Cc4ccc(O)c5c4[C@@]2(CCN3CC2CC2)[C@H]1O5)c1cccnc1	1410	40	192 nM	0.14 nM	5.42 nM	107%	0.33 nM	1.38 mg/kg	29.1%					
O=C(N[C@@H]1CC[C@@]2(O)[C@H]3Cc4ccc(O)c5c4[C@@]2(CCN3CC2CC2)[C@H]1O5)c1ccc2ccccc2n1	36	47	3.86 nM	0.11 nM	5.04 nM	150%	0.69 nM		40.9%					0.04 mg/kg
O=C(N[C@@H]1CC[C@@]2(O)[C@H]3Cc4ccc(O)c5c4[C@@]2(CCN3CC2CC2)[C@H]1O5)c1ccccc1				0.92 nM	7.79 nM									
O=C(N[C@H]1CC[C@@]2(O)[C@H]3Cc4ccc(O)c5c4[C@@]2(CCN3CC2CC2)[C@H]1O5)c1cnc2ccccc2c1	277	16	32.2 nM	0.12 nM	1.81 nM	164%	2.29 nM	4.45 mg/kg	44.8%					
O=C(N[C@@H]1CC[C@@]2(O)[C@H]3Cc4ccc(O)c5c4[C@@]2(CCN3CC2CC2)[C@H]1O5)c1ccncc1						83.3%			22.7%		> 1000 nM			
O=C(N[C@@H]1CC[C@@]2(O)[C@H]3Cc4ccc(O)c5c4[C@@]2(CCN3CC2CC2)[C@H]1O5)c1ccc2ccccc2c1	0.5	1	29.3 nM	55.6 nM	65.3 nM									
O=C(N[C@H]1CC[C@@]2(O)[C@H]3Cc4ccc(O)c5c4[C@@]2(CCN3CC2CC2)[C@H]1O5)c1ccccc1				1.41 nM	41.7 nM									

Source: ChEMBL document CHEMBL1140920, “Design, synthesis, and biological evaluation of 6alpha- and 6beta-N-heterocyclic substituted naltrexamine derivatives as mu opioid receptor selective antagonists” (J Med Chem, 2009)
